In ChEMBL document CHEMBL2062426 (J Med Chem, 2012):

How the values were obtained:
[1] = tested on: Kidney; assay: Drug metabolism in iv dosed ICR CD1 mouse kidney assessed as radiometabolite 3 level after 30 mins by gamma-counting based HPLC analysis; assay type: ADME, organism-based; details: in vivo, 0.5 h
Summary of the method: (§1)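 Three 10-month-old female ICR (CD1) mice received about 11.1 MBq tracer by tail vein and were killed 30 min pi. Plasma was taken from blood by centrifugation, and urine was collected. Muscle, kidney and liver were homogenized in 1% SDS/PBS and extracted with acetonitrile/acetic acid. Supernatants were γ-counted, %ID/g was computed against a dose aliquot, and samples were run on C18 radio-HPLC with an acetonitrile/water gradient in 0.05% TFA.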

[2] = tested on: Kidney; assay: Drug metabolism in iv dosed ICR CD1 mouse kidney assessed as radiometabolite 4 level after 30 mins by gamma-counting based HPLC analysis; assay type: ADME, organism-based; details: in vivo, 0.5 h; summary of the method: as §1
[3] = tested on: Liver; assay: Tmax in C57/Bl6 mouse liver at 250 kBq/g bodyweight, iv administered as bolus dose by PET scanning; assay type: ADME, organism-based; details: in vivo
Summary of the method: (§2)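 Adult C57/Bl6 mice given the 18F tracer by intravenous injection. List-mode PET data acquired for 120 min on a high-resolution small-animal scanner and reconstructed into dynamic frames iteratively. Organ volumes of interest were drawn on co-registered CT. Uptake is counts per mL in the VOI divided by total counts in the mouse ×100 (% ID/mL).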

[4] = tested on: Lung; assay: Drug uptake in C57/Bl6 mouse lungs at 250 kBq/g bodyweight, iv administered as bolus dose up to 120 mins by PET scanning; assay type: ADME, organism-based; details: in vivo, 2 h; summary of the method: as §2
[5] = tested on: Serum; assay: Drug metabolism in mouse serum at 5 MBq up to 120 mins by radio-HPLC analysis; assay type: ADME, cell-free; details: 2 h
Summary of the method: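 Serum stability was repeated in mouse blood serum at 37 °C, with analysis by radio-HPLC.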

[6] = tested on: Plasma; assay: Drug metabolism in iv dosed ICR CD1 mouse plasma assessed as radiometabolite 3 level after 30 mins by gamma-counting based HPLC analysis; assay type: ADME, organism-based; details: in vivo, 0.5 h; summary of the method: as §1
[7] = tested on: Liver; assay: Half life in C57/Bl6 mouse liver at 250 kBq/g bodyweight, iv administered as bolus dose by PET scanning; assay type: ADME, organism-based; details: in vivo; summary of the method: as §2
[8] = tested on: Liver; assay: Drug metabolism in iv dosed ICR CD1 mouse liver assessed as radiometabolite 3 level after 30 mins by gamma-counting based HPLC analysis; assay type: ADME, organism-based; details: in vivo, 0.5 h; summary of the method: as §1
[9] = tested on: Plasma; assay: Drug metabolism in iv dosed ICR CD1 mouse plasma assessed as radiometabolite 1 level after 30 mins by gamma-counting based HPLC analysis; assay type: ADME, organism-based; details: in vivo, 0.5 h; summary of the method: as §1
[10] = Octanol-water partition coefficient, log D of the compound after 1 min by gamma-counting at pH 7.4; assay type: physicochemical
Summary of the method: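 About 20 kBq of tracer was shaken for 1 min at room temperature in 0.5 mL PBS pH 7.4 with 0.5 mL 1-octanol, then centrifuged (3000 rpm, 2 min). Triplicate 100 μL samples of each phase were γ-counted. log D7.4 is log(cpm octanol/cpm PBS), from two independent experiments in triplicate, given as mean ± SD.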

[11] = Metabolic stability in iv dosed ICR CD1 mouse urine assessed as compound remaining after 30 mins by gamma-counting based HPLC analysis; assay type: ADME, organism-based; details: in vivo, 0.5 h; summary of the method: as §1
[12] = tested on: Muscle tissue; assay: Drug metabolism in iv dosed ICR CD1 mouse muscle assessed as radiometabolite 3 level after 30 mins by gamma-counting based HPLC analysis; assay type: ADME, organism-based; details: in vivo, 0.5 h; summary of the method: as §1
[13] = tested on: Muscle tissue; assay: Drug metabolism in iv dosed ICR CD1 mouse muscle assessed as radiometabolite 1 level after 30 mins by gamma-counting based HPLC analysis; assay type: ADME, organism-based; details: in vivo, 0.5 h; summary of the method: as §1
[14] = tested on: Kidney; assay: Drug metabolism in iv dosed ICR CD1 mouse kidney assessed as radiometabolite 1 level after 30 mins by gamma-counting based HPLC analysis; assay type: ADME, organism-based; details: in vivo, 0.5 h; summary of the method: as §1
[15] = tested on: Muscle tissue; assay: Drug uptake in C57/Bl6 mouse muscle at 250 kBq/g bodyweight, iv administered as bolus dose up to 120 mins by PET scanning; assay type: ADME, organism-based; details: in vivo, 2 h; summary of the method: as §2
[16] = tested on: Mus musculus; assay: Drug metabolism in C57/Bl6 mouse assessed as defluorination at 250 kBq/g bodyweight, iv administered as bolus dose up to 120 mins by PET scanning; assay type: ADME, organism-based; details: in vivo, 2 h; summary of the method: as §2
[17] = tested on: Liver; assay: Metabolic stability in iv dosed ICR CD1 mouse liver assessed as compound remaining after 30 mins by gamma-counting based HPLC analysis; assay type: ADME, organism-based; details: in vivo, 0.5 h; summary of the method: as §1
[18] = Drug metabolism in iv dosed ICR CD1 mouse urine assessed as radiometabolite 1 level after 30 mins by gamma-counting based HPLC analysis; assay type: ADME, organism-based; details: in vivo, 0.5 h; summary of the method: as §1
[19] = tested on: Kidney; assay: Tmax in C57/Bl6 mouse kidney at 250 kBq/g bodyweight, iv administered as bolus dose by PET scanning; assay type: ADME, organism-based; details: in vivo; summary of the method: as §2
[20] = tested on: Brain; assay: Drug uptake in C57/Bl6 mouse brain at 250 kBq/g bodyweight, iv administered as bolus dose up to 120 mins by PET scanning; assay type: ADME, organism-based; details: in vivo, 2 h; summary of the method: as §2
[21] = tested on: Plasma; assay: Drug metabolism in iv dosed ICR CD1 mouse plasma assessed as radiometabolite 4 level after 30 mins by gamma-counting based HPLC analysis; assay type: ADME, organism-based; details: in vivo, 0.5 h; summary of the method: as §1
[22] = tested on: Liver; assay: Drug metabolism in iv dosed ICR CD1 mouse liver assessed as radiometabolite 4 level after 30 mins by gamma-counting based HPLC analysis; assay type: ADME, organism-based; details: in vivo, 0.5 h; summary of the method: as §1
[23] = Metabolic stability in iv dosed ICR CD1 mouse muscle assessed as compound remaining after 30 mins by gamma-counting based HPLC analysis; assay type: ADME, organism-based, Muscle tissue; details: read-out: Stability; summary of the method: as §1
[24] = Drug metabolism in iv dosed ICR CD1 mouse urine assessed as radiometabolite 4 level after 30 mins by gamma-counting based HPLC analysis; assay type: ADME, organism-based; details: in vivo, 0.5 h; summary of the method: as §1
[25] = tested on: Kidney; assay: Half life in C57/Bl6 mouse kidney at 250 kBq/g bodyweight, iv administered as bolus dose by PET scanning; assay type: ADME, organism-based; details: in vivo; summary of the method: as §2
[26] = tested on: Liver; assay: Drug metabolism in iv dosed ICR CD1 mouse liver assessed as radiometabolite 1 level after 30 mins by gamma-counting based HPLC analysis; assay type: ADME, organism-based; details: in vivo, 0.5 h; summary of the method: as §1
[27] = tested on: Muscle tissue; assay: Drug metabolism in iv dosed ICR CD1 mouse muscle assessed as radiometabolite 4 level after 30 mins by gamma-counting based HPLC analysis; assay type: ADME, organism-based; details: in vivo, 0.5 h; summary of the method: as §1
[28] = tested on: Kidney; assay: Drug metabolism in iv dosed ICR CD1 mouse kidney assessed as radiometabolite 2 level after 30 mins by gamma-counting based HPLC analysis; assay type: ADME, organism-based; details: in vivo, 0.5 h; summary of the method: as §1
[29] = tested on: Kidney; assay: Metabolic stability in iv dosed ICR CD1 mouse kidney assessed as compound remaining after 30 mins by gamma-counting based HPLC analysis; assay type: ADME, organism-based; details: in vivo, 0.5 h; summary of the method: as §1
[30] = Drug metabolism in iv dosed ICR CD1 mouse urine assessed as radiometabolite 3 level after 30 mins by gamma-counting based HPLC analysis; assay type: ADME, organism-based; details: in vivo, 0.5 h; summary of the method: as §1
[31] = tested on: Plasma; assay: Metabolic stability in iv dosed ICR CD1 mouse plasma assessed as compound remaining after 30 mins by gamma-counting based HPLC analysis; assay type: ADME, organism-based; details: in vivo, 0.5 h; summary of the method: as §1
[32] = tested on: Liver; assay: Drug metabolism in iv dosed ICR CD1 mouse liver assessed as radiometabolite 2 level after 30 mins by gamma-counting based HPLC analysis; assay type: ADME, organism-based; details: in vivo, 0.5 h; summary of the method: as §1
[33] = tested on: Plasma; assay: Drug metabolism in iv dosed ICR CD1 mouse plasma assessed as radiometabolite 2 level after 30 mins by gamma-counting based HPLC analysis; assay type: ADME, organism-based; details: in vivo, 0.5 h; summary of the method: as §1
[34] = tested on: Muscle tissue; assay: Drug metabolism in iv dosed ICR CD1 mouse muscle assessed as radiometabolite 2 level after 30 mins by gamma-counting based HPLC analysis; assay type: ADME, organism-based; details: in vivo, 0.5 h; summary of the method: as §1
[35] = Drug metabolism in iv dosed ICR CD1 mouse urine assessed as radiometabolite 2 level after 30 mins by gamma-counting based HPLC analysis; assay type: ADME, organism-based; details: in vivo, 0.5 h; summary of the method: as §1
[36] = Drug uptake in C57/Bl6 mouse myocardium at 250 kBq/g bodyweight, iv administered as bolus dose up to 120 mins by PET scanning; assay type: ADME, organism-based; details: in vivo, 2 h; summary of the method: as §2
[37] = tested on: Serum; assay: Metabolic stability in human serum at 5 MBq up to 120 mins by radio-HPLC analysis; assay type: ADME, cell-free; details: 2 h
Summary of the method: (§3)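 The PBS-formulated 18F tracer (20 μL, 5 MBq) was added to 200 μL human serum and incubated at 37 °C. Samples of 20 μL were taken at 10, 20, 30, 60, 90 and 120 min, quenched in methanol/CH2Cl2 1:1 and centrifuged 2 min. The organic layer was analysed by radio-HPLC (C18; 30% CH3CN/0.1% TFA for 15 min, then gradient).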

[38] = tested on: Serum; assay: Drug metabolism in human serum at 5 MBq up to 120 mins by radio-HPLC analysis; assay type: ADME, cell-free; details: 2 h; summary of the method: as §3

COc1ccc(S(=O)(=O)N(Cc2cn(CC[18F])nn2)[C@@H](C(=O)NO)C(C)C)cc1
Drug metabolism [1]: 0.21 % ID/g
Drug metabolism [2]: 0.1 % ID/g
Tmax [3]: 4 min
Drug uptake [4]: Not Active
Drug metabolism [5]: Not Active
Drug metabolism [6]: 0 % ID/g
t1/2 [7]: 18 min
Drug metabolism [8]: 1.32 % ID/g
Drug metabolism [9]: 0.17 % ID/g
logD at 1 min [10]: 0.6
Stability [11]: 27.86 % ID/g
Drug metabolism [12]: 0 % ID/g
Drug metabolism [13]: 0 % ID/g
Drug metabolism [14]: 0.26 % ID/g
Drug uptake [15]: Not Active
Drug metabolism [16]: Not Active
Stability [17]: 0.78 % ID/g
Drug metabolism [18]: 2.32 % ID/g
Tmax [19]: 0.5 min
Drug uptake [20]: Not Active
Drug metabolism [21]: 0 % ID/g
Drug metabolism [22]: 0.78 % ID/g
tissue uptake at 0.5 h [23]: 0.21 %ID/g
Drug metabolism [24]: 0.33 % ID/g
t1/2 [25]: 13 min
Drug metabolism [26]: 0.12 % ID/g
Drug metabolism [27]: 0 % ID/g
Drug metabolism [28]: 0 % ID/g
Stability [29]: 4.6 % ID/g
Drug metabolism [30]: 2.32 % ID/g
Stability [31]: 0.29 % ID/g
Drug metabolism [32]: 0 % ID/g
Drug metabolism [33]: 0 % ID/g
Drug metabolism [34]: 0 % ID/g
Drug metabolism [35]: 0.33 % ID/g
Drug uptake [36]: Not Active
Stability [37]: Stable
Drug metabolism [38]: Not Active
